Screening results as filed in PubChem BioAssay.
An excerpt weighted towards active compounds, which were near 3% of everything screened.
SR-BI DiI inh: blocks mouse SR-BI lipid uptake from DiI-HDL. ldlA[mSR-BI] CHO cells, DiI-HDL uptake fluorescence, 3 h. inhibition, % at 12.5 µM. actives 0.96% (n = 320,000). AID 488896;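 active means mean replicate inhibition of at least 70% and a set share of replicates each scoring 70 or more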;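 further: 0% = median of neutral control wells and 100% = median of positive control wells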
Kir21 inh: blocks the mouse Kir2.1 inward-rectifier potassium channel; actives 0.85% (n = 310,000); AID 1672; B-score at 10 µM; HEK293-Kir2.1, FluxOR thallium flux fluorescence; hits give low values; P35561;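 active means fluorescence ratio B-score at or below minus 3 SD of library scores, with starting-brightness B-score within 2 SD, cut at about -4.2 in these data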;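 further: channel flux triggered by added potassium and thallium sulfate stimulus; B-score of peak minus minimum fluorescence over baseline after thallium stimulus; more negative B-score means stronger Kir2.1 block with less thallium influx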
Target sequence (P35561 whole entry, looked up): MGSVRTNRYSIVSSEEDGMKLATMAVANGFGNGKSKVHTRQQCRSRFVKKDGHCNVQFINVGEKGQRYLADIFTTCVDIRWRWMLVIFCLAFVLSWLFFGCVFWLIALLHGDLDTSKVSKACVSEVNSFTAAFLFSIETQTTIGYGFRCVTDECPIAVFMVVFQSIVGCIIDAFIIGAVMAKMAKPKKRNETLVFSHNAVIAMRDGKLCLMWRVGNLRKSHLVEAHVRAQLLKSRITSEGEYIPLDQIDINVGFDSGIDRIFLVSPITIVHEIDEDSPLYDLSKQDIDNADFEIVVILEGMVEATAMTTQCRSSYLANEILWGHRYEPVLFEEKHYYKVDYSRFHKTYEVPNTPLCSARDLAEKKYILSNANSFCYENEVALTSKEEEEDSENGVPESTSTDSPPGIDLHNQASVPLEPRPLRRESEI
SR-BI uptake up: enhances SR-BI lipid uptake from DiI-HDL; CHO ldlA[mSR-BI] cells, DiI-HDL uptake fluorescence, 3 h; 100 = double the neutral-control signal; activation, % at 12.5 µM; actives 0.096% (n = 320,000);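 active means mean replicate activation of at least 60% and every replicate at or above 60%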;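 further: 0% = median plate neutral-control signal and 100% = twice that signal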
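Material: SR-BI-overexpressing, LDLR-lacking CHO cells; schedule: compound exposure 3 h, 37 °C; reagent: DiI-labelled HDL at 10 µg/mL final; technique: bottom-read fluorescence, 550/595 nm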
TMEM16A act: mouse TMEM16A channel activation, primary screen; Q8BHY3; actives 0.3% (n = 340,000); B-score at 10 µM; HEK293 TMEM16A/YFP-H148Q/I152L, iodide quench fluorescence; hits give low values;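 active means fluorescence-ratio B-score plate-corrected deviation score at least 3 library SD below zero, with starting fluorescence score within 5 deviations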;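 further: channel opened by trigger with iodide after compound preincubation; score built on the fluorescence ratio of max minus min over baseline; more negative score means more quench and so TMEM16A activation or potentiation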
FID counter: fluorescent intercalator displacement, NS3 helicase counter-screen | DNA fluorescent intercalator displacement, fluorescence | inhibition, % at 7.9 µM | actives 0.17% (n = 290,000) | AID 1845; in the data active means inhibition above about 37%;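 further: 0% = vehicle and 100% = reference compound; higher means more ethidium bromide displaced from hairpin DNA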
ANO1 block: inhibitors of mouse TMEM16A calcium-activated chloride channel; Q8BHY3; HEK293 TMEM16A/YFP iodide influx fluorescence, ionomycin; normalized B-score (activity score, 25-100; higher = stronger inhibition) at 10 µM; actives 1.2% (n = 310,000);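 active means ratio plate-corrected score three or more library SD toward inhibition, starting fluorescence score within five deviations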;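 further: score derived from kinetic fluorescence span divided by baseline fluorescence per well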
* hit, by the source's call.

Results for CSc1ccccc1OCc1cc(C(=O)NCc2csc(C(C)C)n2)no1 ?
SR-BI DiI inh: 9.3; Kir21 inh: 1.92; SR-BI uptake up: -9.3; TMEM16A act: inactive; FID counter: -51.2; ANO1 block: inactive

What do the screens show for `Cc1cccc2sc(NC(=O)c3cc(S(=O)(=O)N(C)C)ccc3N3CCCC3)nc12`?
SR-BI DiI inh: 76.4*; Kir21 inh: -0.1; SR-BI uptake up: -76.4; TMEM16A act: inactive; FID counter: -3.3; ANO1 block: inactive

Results for COc1ccc(C)cc1Nc1n[n+](-c2ccccc2)c(-c2cc([N+](=O)[O-])cc(OC)c2O)s1 ?
SR-BI DiI inh: 94.7*; Kir21 inh: -0.69; SR-BI uptake up: -94.7; TMEM16A act: inactive; FID counter: -16.5; ANO1 block: inactive

What do the screens show for `C=C[C@](C)(CC[C@@]1(C)C(C)CC(OC2OC(C)C(OC3OC(COC(C)=O)C(O)C(O)C3O)C(O)C2O)[C@@]2(C)C(C)=CCCC12)OC1OC(C)C(O[C@@H]2O[C@@H](C)C(O)C(O)[C@H]2O)C(O)C1O` (stereo partly specified)?
SR-BI DiI inh: -7.4; SR-BI uptake up: 7.4; TMEM16A act: inactive

How did CCCCCCCCCCCCCCCC[n+]1cccc2ccccc21 do in these assays?
SR-BI DiI inh: -13.0; SR-BI uptake up: 13.0; TMEM16A act: inactive; FID counter: 14.6; ANO1 block: 100*

How did CCN(c1ccccc1)S(=O)(=O)c1ccc(C(=O)N(CCCN(C)C)c2nc3c(C)cccc3s2)cc1 do in these assays?
SR-BI DiI inh: -9.4; Kir21 inh: -2.05; SR-BI uptake up: 9.4; TMEM16A act: inactive; FID counter: 37.3*; ANO1 block: inactive

Results for COc1cccc(NC(=O)C2CCOC2=O)c1 (stereo unspecified) ?
Kir21 inh: 1.61; TMEM16A act: inactive; ANO1 block: inactive

What do the screens show for `O=C(CN1C(=O)NC2(CCCC2)C1=O)NNC(=O)c1ccccc1F`?
SR-BI DiI inh: -15.7; TMEM16A act: inactive

How did c1ccc(-c2oc3ncnc(NCCCn4ccnc4)c3c2-c2ccccc2)cc1 do in these assays?
SR-BI DiI inh: 35.5; Kir21 inh: -2.35; SR-BI uptake up: -35.5; TMEM16A act: inactive; FID counter: 12.5; ANO1 block: 100*

How did COc1ccc(CCNC(=O)COC(=O)C2CC2C)cc1OC (stereo unspecified) do in these assays?
SR-BI DiI inh: -6.5; SR-BI uptake up: 6.5; TMEM16A act: -41.7*

What do the screens show for `CCCCN1CC(O)=C(c2nc(-c3ccc(Cl)cc3)cs2)C1=N`?
SR-BI DiI inh: 58.3; Kir21 inh: 0.07; SR-BI uptake up: -58.3; TMEM16A act: inactive; FID counter: -1.5; ANO1 block: inactive

Results for COC(=O)CCC(=O)c1ccc(OC)c(Cl)c1 ?
Kir21 inh: -0.23; ANO1 block: inactive

Results for c1ccc(-c2ccc(OCCCNC3CCCC3)cc2)cc1 ?
SR-BI DiI inh: 7.3; Kir21 inh: -5.8*; SR-BI uptake up: -7.3; TMEM16A act: inactive; FID counter: 41.0*; ANO1 block: inactive

What do the screens show for `CCOc1ccccc1NC(=O)c1ccccc1-c1ccccc1`?
SR-BI DiI inh: 25.7; Kir21 inh: -4.85*; SR-BI uptake up: -25.7; TMEM16A act: inactive; FID counter: -24.2; ANO1 block: inactive

How did C=CCCC(=O)Nc1nc(C)c(-c2csc(Nc3cc(Cl)ccc3OC)n2)s1 do in these assays?
SR-BI DiI inh: 86.9*; Kir21 inh: 3.44; SR-BI uptake up: -86.9; TMEM16A act: inactive; FID counter: 1.4; ANO1 block: inactive

How did CC(=O)Nc1cccc(/C(C)=N/NC(N)=S)c1 do in these assays?
SR-BI DiI inh: 81.5*; Kir21 inh: -0.06; SR-BI uptake up: -81.5; TMEM16A act: inactive; FID counter: -5.9; ANO1 block: inactive

Results for Cc1ccc(C2CC(=O)NC(SCc3ccccc3)=C2C#N)o1 (stereo unspecified) ?
SR-BI DiI inh: -5.3; Kir21 inh: -6.89*; SR-BI uptake up: 5.3; TMEM16A act: inactive; FID counter: -5.6; ANO1 block: inactive

What do the screens show for `O=S(=O)(c1ccc(S(=O)(=O)N(Cc2ccco2)Cc2ccccc2Cl)cc1)N1CCCC1`?
SR-BI DiI inh: -40.9; Kir21 inh: -0.78; SR-BI uptake up: 40.9; TMEM16A act: -12.5*; FID counter: -1.5; ANO1 block: inactive

How did CCc1ccc(OCC(=O)Nc2ccc3c(c2)OCCO3)cc1 do in these assays?
SR-BI DiI inh: -13.7; Kir21 inh: -4.67*; SR-BI uptake up: 13.7; TMEM16A act: inactive; FID counter: -24.4; ANO1 block: inactive

Results for NC(=O)N/N=C\c1cc(Br)ccc1O ?
SR-BI DiI inh: -15.0; Kir21 inh: 1.52; SR-BI uptake up: 15.0; TMEM16A act: inactive; FID counter: -4.3; ANO1 block: inactive

What do the screens show for `CSc1ccc(/C=C/C(=O)NC(=O)c2ccccc2O)cc1`?
SR-BI DiI inh: 4.5; Kir21 inh: -1.38; SR-BI uptake up: -4.5; TMEM16A act: inactive; FID counter: -7.2; ANO1 block: 25*

How did CCOc1cc(/C=N/NC(=O)c2cc(C)[nH]n2)ccc1OC(=O)c1ccc([N+](=O)[O-])cc1 do in these assays?
Kir21 inh: 0.64; FID counter: 3.4; ANO1 block: 100*

Results for CC(=O)Nc1ccc(S(=O)(=O)NCC(=O)OCC(=O)NCc2ccco2)cc1 ?
SR-BI DiI inh: -8.1; Kir21 inh: -1.05; SR-BI uptake up: 8.1; TMEM16A act: inactive; ANO1 block: inactive

Results for CC(C)(C)c1cc(-c2ccccc2)n[nH]1 ?
SR-BI DiI inh: -6.8; Kir21 inh: 1.13; SR-BI uptake up: 6.8; TMEM16A act: inactive; FID counter: -2.4; ANO1 block: inactive

What do the screens show for `O=C(c1[nH]nc2c1CCc1ccccc1-2)N1CCN(Cc2ccc3c(c2)OCO3)CC1`?
SR-BI DiI inh: 6.1; Kir21 inh: -0.86; SR-BI uptake up: -6.1; TMEM16A act: inactive; FID counter: -17.6; ANO1 block: 25*

How did O=C(c1ccco1)N1CCCC(N2CCN(c3cccc(C(F)(F)F)c3)CC2)C1 (stereo unspecified) do in these assays?
SR-BI DiI inh: 24.8; Kir21 inh: 0.66; SR-BI uptake up: -24.8; TMEM16A act: inactive; FID counter: -25.5; ANO1 block: inactive

What do the screens show for `O=C(NCc1c[nH]c2ccccc12)c1ccccc1`?
SR-BI DiI inh: -2.4; Kir21 inh: 0.82; SR-BI uptake up: 2.4; TMEM16A act: inactive; ANO1 block: inactive

Results for O=C(Nc1nnc(-c2ccccc2)s1)c1ccc(Cl)c(S(=O)(=O)N2CCOCC2)c1 ?
Kir21 inh: 1.7; FID counter: 1.3
